Numbered stars: 1 amine (or outer) side, 2 acyl side, 3 side chain; on linkers, the order of the positions; unused ones are H or OH. Bridge positions count the residues as written; N and C are the ends. Square brackets hold non-standard residues; d marks the D form. Peptide text beside a SMILES is read from it. N(2-Aminoethyl)Gly = O=C(CN(CCN[*:3])[*:1])[*:2]; Adipoyl = O=C(CCCCC(=O)[*:2])[*:1]; Glutaryl = O=C(CCCC(=O)[*:2])[*:1]; Suc = O=C(CCC(=O)[*:2])[*:1]; Nphe = O=C(O)CNCc1ccccc1
Assays:
Caco-2 = test: Ratio of Papp for mannitol to Papp for drug in permeability across apical to basolateral side of human Caco-2 cells; format: ADME, cell-based
Melanocortin receptor 5 = Melanocortin receptor 5 (Mus musculus, UniProt P41149); test: Agonist activity at mouse MC5R expressed in HEK293 cells by beta-galactosidase reporter gene assay; format: functional, cell-based
[1] = biological target: Melanocyte-stimulating hormone receptor (Mus musculus, UniProt Q01727); test: Agonist activity at mouse MC1R expressed in HEK293 cells by beta-galactosidase reporter gene assay; format: functional, cell-based
[2] = Metabolic stability in Wistar rat brush border membrane vesicles assessed as drug degradation up to 90 mins by HPLC; format: ADME, cell membranes; conditions: read-out: Activity
Summary of the method: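 Brush border membrane vesicles from duodenum, jejunum and upper ileum of male Wistar rats (200–250 g), Ca2+ precipitation, 13–18-fold marker-enzyme enrichment. Compound incubated with BBMVs at 37 °C for 90 min; duplicate samples at 0, 15, 30, 45, 60, 90 min, quenched 1:1 with ice-cold methanol, centrifuged, analysed by HPLC.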

[3] = Membrane binding affinity to synthetic dimyristoylphosphatidylcholine/polydiacetylene vesicles assessed as colorimetric response by colorimetric assay; set-up: concentration or dose not given beside the values
Summary of the method: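 Peptide added from 0.4 mg/mL stock to vesicles (0.5 mM total lipids, 25 mM Tris-base pH 8), diluted with water; UV–vis absorbance at 640 and 500 nm; %CR = [(PB0 − PBI)/PB0] × 100, PB = Ablue/(Ablue + Ared); duplicates.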

Melanocortin receptor 3 = Melanocortin receptor 3 (Mus musculus, UniProt P33033); test: Agonist activity at mouse MC3R expressed in HEK293 cells by beta-galactosidase reporter gene assay; format: functional, cell-based
Melanocortin receptor 4 = Melanocortin receptor 4 (Mus musculus, UniProt P56450); test: Agonist activity at mouse MC4R expressed in HEK293 cells by beta-galactosidase reporter gene assay; format: functional, cell-based
[4] = (§1) Metabolic stability in rat serum assessed as drug degradation after 4 hrs; format: ADME, cell-free; conditions: read-out: Activity
[5] = (§2) Metabolic stability in rat serum assessed as drug degradation after 1 hr; format: ADME, cell-free; conditions: read-out: Activity
Summary of the method: (§3)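 Incubation in rat serum, sampled at 0, 1, 2 and 5 h; degradation relative to initial concentration.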

Serum [6] = test: as §2; format: ADME, cell-free; conditions: 1 h; summary of the method: as §3
Serum [7] = test: Metabolic stability in rat serum assessed as drug remaining after 3 hrs; format: ADME, cell-free
Serum [8] = test: as §1; format: ADME, cell-free; conditions: 4 h
[9] = biological target: Melanocortin receptor 4 (Mus musculus) (UniProt P56450); test: Agonist activity at mouse MC4R expressed in HEK293 cells at 100 uM by beta-galactosidase reporter gene assay relative to control; format: functional, cell-based
Summary of the method: (§4)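 CRE/β-galactosidase reporter in HEK-293 cells stably expressing the mouse receptor; 6 h peptide exposure with 0.1 mM IBMX; ONPG read at OD 405 nm, normalized to protein content and forskolin (10–4 M) response; % stimulation at highest concentration tested, relative to control; ≥3 independent experiments.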

[10] = biological target: Melanocortin receptor 3 (Mus musculus) (UniProt P33033); test: Agonist activity at mouse MC3R expressed in HEK293 cells at 100 uM by beta-galactosidase reporter gene assay relative to control; format: functional, cell-based; summary of the method: as §4
Chain of Melanocortin receptor 3 (Mus musculus) (P33033 whole entry): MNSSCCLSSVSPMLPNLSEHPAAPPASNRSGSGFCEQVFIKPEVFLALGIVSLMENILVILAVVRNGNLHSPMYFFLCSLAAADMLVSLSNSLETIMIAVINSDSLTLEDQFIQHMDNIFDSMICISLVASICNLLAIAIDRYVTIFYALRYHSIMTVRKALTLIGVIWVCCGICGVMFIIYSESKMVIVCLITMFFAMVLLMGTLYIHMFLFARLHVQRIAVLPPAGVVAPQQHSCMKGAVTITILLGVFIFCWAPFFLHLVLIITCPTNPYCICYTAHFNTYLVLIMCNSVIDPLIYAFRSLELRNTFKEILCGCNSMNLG

Chain of Melanocortin receptor 3 (P33033 whole entry): as above
Chain of Melanocortin receptor 4 (P56450 whole entry): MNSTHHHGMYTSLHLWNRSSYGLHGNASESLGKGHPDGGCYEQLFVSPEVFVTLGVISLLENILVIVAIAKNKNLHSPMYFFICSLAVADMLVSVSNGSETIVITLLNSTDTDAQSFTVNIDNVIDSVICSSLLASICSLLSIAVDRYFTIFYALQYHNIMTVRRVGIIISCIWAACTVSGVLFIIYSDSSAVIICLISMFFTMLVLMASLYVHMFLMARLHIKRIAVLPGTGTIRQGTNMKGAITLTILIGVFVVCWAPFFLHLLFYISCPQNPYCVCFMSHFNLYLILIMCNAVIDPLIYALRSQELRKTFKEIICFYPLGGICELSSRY
Chain of Melanocortin receptor 5 (P41149 whole entry): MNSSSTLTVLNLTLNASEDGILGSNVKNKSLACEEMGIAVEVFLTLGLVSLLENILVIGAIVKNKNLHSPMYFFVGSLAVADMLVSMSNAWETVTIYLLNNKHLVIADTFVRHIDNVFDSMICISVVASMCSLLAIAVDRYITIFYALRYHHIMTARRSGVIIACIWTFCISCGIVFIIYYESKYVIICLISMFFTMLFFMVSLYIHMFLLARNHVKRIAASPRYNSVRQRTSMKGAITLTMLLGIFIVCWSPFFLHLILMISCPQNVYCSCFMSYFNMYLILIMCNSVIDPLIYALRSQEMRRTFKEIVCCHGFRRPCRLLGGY
Chain of Melanocyte-stimulating hormone receptor (Q01727 whole entry): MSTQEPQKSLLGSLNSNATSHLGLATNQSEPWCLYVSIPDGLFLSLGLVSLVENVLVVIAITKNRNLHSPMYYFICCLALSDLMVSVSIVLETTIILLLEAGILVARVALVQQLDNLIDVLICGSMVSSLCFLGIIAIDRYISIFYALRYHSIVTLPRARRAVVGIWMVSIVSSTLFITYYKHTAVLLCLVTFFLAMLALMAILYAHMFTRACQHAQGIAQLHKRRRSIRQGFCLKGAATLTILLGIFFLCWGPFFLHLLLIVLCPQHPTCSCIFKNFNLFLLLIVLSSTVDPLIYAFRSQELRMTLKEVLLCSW
Chain of Melanocortin receptor 4 (Mus musculus) (P56450 whole entry): as the sequence (P56450 whole entry) above

In the case of `N=C(N)NCCC[C@@H]1NC(=O)[C@@H](Cc2ccccc2)NC(=O)CN(Cc2ccccc2)C(=O)CCCC(=O)NCCN(CC(N)=O)C(=O)[C@H](Cc2c[nH]c3ccccc23)NC1=O`, the Ratio (Caco-2) is reported as 3, the EC50 (Melanocortin receptor 5) is reported as 310 nM and the EC50 [1] is reported as 220 nM. For the same compound, the metabolised at 1.5 h [2] was 5%, the Activity [3] was 89% and the EC50 (Melanocortin receptor 3) was over 100 nM. For the same compound, the EC50 (Melanocortin receptor 4) was 640 nM and the metabolised at 4 h [4] was over 40%.

For `NC(=O)[C@H](Cc1c[nH]c2ccccc12)NC(=O)[C@H](CCCN=C(N)N)NC(=O)[C@@H](Cc1ccccc1)NC(=O)[C@@H](N)Cc1ccccc1`, the EC50 (Melanocortin receptor 5) was 143 nM, the EC50 [1] was 503 nM and the EC50 (Melanocortin receptor 3) was 11900 nM. The EC50 (Melanocortin receptor 4) was 70.6 nM.

`CC(=O)NCC(=O)N(CC(=O)N[C@H](Cc1ccccc1)C(=O)N[C@@H](CCCNC(=N)N)C(=O)N[C@@H](Cc1c[nH]c2ccccc12)C(=O)NCC(N)=O)Cc1ccccc1` showed an EC50 (Melanocortin receptor 5) of 3430 nM, an EC50 [1] of 11800 nM and a metabolised at 1.5 h [2] of 20%. The metabolised at 1 h [5] was 50%, the Activity [3] was 31% and the EC50 (Melanocortin receptor 3) was over 100 nM. For the same compound, the EC50 (Melanocortin receptor 4) was 9820 nM.

`N=C(N)NCCC[C@@H]1NC(=O)[C@@H](Cc2ccccc2)NC(=O)CN(Cc2ccccc2)C(=O)CCC(=O)NCCN(CC(N)=O)C(=O)[C@H](Cc2c[nH]c3ccccc23)NC1=O` gave an EC50 (Melanocortin receptor 5) of 1650 nM, an EC50 [1] of 380 nM and a metabolised at 1.5 h [2] of 5%. The Stability (Serum [6]) was “Stable”, the Activity [3] was under 30% and the EC50 (Melanocortin receptor 3) was over 100 nM. The Stability (Serum [7]) was “Stable”, the EC50 (Melanocortin receptor 4) was 1370 nM and the Activity (Serum [8]) was “Stable”.

In the case of `N=C(N)NCCC[C@@H]1NC(=O)[C@@H](Cc2ccccc2)NC(=O)CN(Cc2ccccc2)C(=O)CCCCC(=O)NCCN(CC(N)=O)C(=O)[C@H](Cc2c[nH]c3ccccc23)NC1=O`, the EC50 (Melanocortin receptor 5) is reported as 8.1 nM, the EC50 [1] is reported as 120 nM and the metabolised at 1.5 h [2] is reported as 5%. For the same compound, the Activity [3] was 90%, the EC50 (Melanocortin receptor 3) was 7170 nM and the EC50 (Melanocortin receptor 4) was 49 nM. It also gave a metabolised at 4 h [4] of over 40%.

Compound `NC(=O)CN1CCNC(=O)CCCCC(=O)N[C@@H](Cc2ccccc2)C(=O)N(Cc2ccccc2)CC(=O)N[C@@H](CCCN=C(N)N)C(=O)N[C@@H](Cc2c[nH]c3ccccc23)C1=O` (F[Nphe]RW[N(2-Aminoethyl)Gly]-NH2; linker N-5 via Adipoyl) has an EC50 (Melanocortin receptor 5) of 485 nM, an EC50 [1] of 1170 nM and a metabolised at 1.5 h [2] of 5%. The EC50 (Melanocortin receptor 3) was over 100 nM and the EC50 (Melanocortin receptor 4) was 3300 nM.

With `N=C(N)NCCC[C@@H]1NC(=O)CN(Cc2ccccc2)C(=O)[C@H](Cc2ccccc2)NC(=O)CCCCC(=O)NCCN(CC(N)=O)C(=O)[C@H](Cc2c[nH]c3ccccc23)NC1=O` (F[Nphe]RW[N(2-Aminoethyl)Gly]-NH2; linker N-5 via Adipoyl) the Activity [3] was under 30%.

Compound `NC(=O)CN1CCNC(=O)CCCC(=O)N[C@@H](Cc2ccccc2)C(=O)N(Cc2ccccc2)CC(=O)N[C@@H](CCCN=C(N)N)C(=O)N[C@@H](Cc2c[nH]c3ccccc23)C1=O` (F[Nphe]RW[N(2-Aminoethyl)Gly]-NH2; linker N-5 via Glutaryl) has an EC50 (Melanocortin receptor 5) of 2320 nM, an EC50 [1] of 1000 nM and a metabolised at 1.5 h [2] of 5%. It also gave an EC50 (Melanocortin receptor 3) of over 100 nM.

`N=C(N)NCCC[C@@H]1NC(=O)CN(Cc2ccccc2)C(=O)[C@H](Cc2ccccc2)NC(=O)CCCC(=O)NCCN(CC(N)=O)C(=O)[C@H](Cc2c[nH]c3ccccc23)NC1=O` (F[Nphe]RW[N(2-Aminoethyl)Gly]-NH2; linker N-5 via Glutaryl) showed an Activity [3] of under 30% and an Activity [9] of 25%.

With `NC(=O)CN1CCNC(=O)CCC(=O)N[C@@H](Cc2ccccc2)C(=O)N(Cc2ccccc2)CC(=O)N[C@@H](CCCN=C(N)N)C(=O)N[C@@H](Cc2c[nH]c3ccccc23)C1=O` (F[Nphe]RW[N(2-Aminoethyl)Gly]-NH2; linker N-5 via Suc) the EC50 (Melanocortin receptor 5) was 3960 nM, the EC50 [1] was 2810 nM and the metabolised at 1.5 h [2] was 5%. It also gave an EC50 (Melanocortin receptor 3) of over 100 nM and an EC50 (Melanocortin receptor 4) of 3830 nM.

With `N=C(N)NCCC[C@@H]1NC(=O)CN(Cc2ccccc2)C(=O)[C@H](Cc2ccccc2)NC(=O)CCC(=O)NCCN(CC(N)=O)C(=O)[C@H](Cc2c[nH]c3ccccc23)NC1=O` (F[Nphe]RW[N(2-Aminoethyl)Gly]-NH2; linker N-5 via Suc) the Activity [3] was under 30%.

With `CC(=O)NCC(=O)N[C@@H](Cc1ccccc1)C(=O)N(CC(=O)N[C@@H](CCCNC(=N)N)C(=O)N[C@@H](Cc1c[nH]c2ccccc12)C(=O)NCC(N)=O)Cc1ccccc1` (HELM PEPTIDE1{[ac].G.F.[O=C(CN(Cc1ccccc1)[*:1])[*:2]].R.W.G.[am]}$$$$V2.0) the EC50 (Melanocortin receptor 5) was 16.2 nM, the EC50 [1] was 220 nM and the metabolised at 1.5 h [2] was 20%. The Activity [3] was under 30%, the EC50 (Melanocortin receptor 3) was over 100 nM and the Stability (Serum [7]) was “Unstable”. For the same compound, the EC50 (Melanocortin receptor 4) was 8.8 nM.

In the case of `CC(=O)NCC(=O)N(CC(=O)N(CC(=O)N[C@@H](CCCNC(=N)N)C(=O)N[C@@H](Cc1c[nH]c2ccccc12)C(=O)NCC(N)=O)Cc1ccccc1)Cc1ccccc1` (HELM PEPTIDE1{[ac].G.[O=C(CN(Cc1ccccc1)[*:1])[*:2]].[O=C(CN(Cc1ccccc1)[*:1])[*:2]].R.W.G.[am]}$$$$V2.0), the EC50 (Melanocortin receptor 5) is reported as 8.1 nM, the EC50 [1] is reported as 240 nM and the metabolised at 1.5 h [2] is reported as 20%. For the same compound, the Activity [3] was under 30%, the Stability (Serum [7]) was “Unstable” and the Activity [10] was 40%. The EC50 (Melanocortin receptor 4) was 10.5 nM.

`NC(=O)CN1CCNC(=O)CCCCC(=O)N(Cc2ccccc2)CC(=O)N(Cc2ccccc2)CC(=O)N[C@@H](CCCN=C(N)N)C(=O)N[C@@H](Cc2c[nH]c3ccccc23)C1=O` ([Nphe][Nphe]RW[N(2-Aminoethyl)Gly]-NH2; linker N-5 via Adipoyl) gave an EC50 (Melanocortin receptor 5) of 320 nM, an EC50 [1] of 990 nM and a metabolised at 1.5 h [2] of 5%. It also gave an EC50 (Melanocortin receptor 3) of over 100 nM and an EC50 (Melanocortin receptor 4) of 1700 nM.

Compound `N=C(N)NCCC[C@@H]1NC(=O)CN(Cc2ccccc2)C(=O)CN(Cc2ccccc2)C(=O)CCCCC(=O)NCCN(CC(N)=O)C(=O)[C@H](Cc2c[nH]c3ccccc23)NC1=O` ([Nphe][Nphe]RW[N(2-Aminoethyl)Gly]-NH2; linker N-5 via Adipoyl) has an Activity [3] of under 30%.

With `NC(=O)CN1CCNC(=O)CCCC(=O)N(Cc2ccccc2)CC(=O)N(Cc2ccccc2)CC(=O)N[C@@H](CCCN=C(N)N)C(=O)N[C@@H](Cc2c[nH]c3ccccc23)C1=O` ([Nphe][Nphe]RW[N(2-Aminoethyl)Gly]-NH2; linker N-5 via Glutaryl) the Ratio (Caco-2) was 3, the EC50 (Melanocortin receptor 5) was 350 nM and the EC50 [1] was 1680 nM. The metabolised at 1.5 h [2] was 5%, the EC50 (Melanocortin receptor 3) was over 100 nM and the EC50 (Melanocortin receptor 4) was 2250 nM.

`N=C(N)NCCC[C@@H]1NC(=O)CN(Cc2ccccc2)C(=O)CN(Cc2ccccc2)C(=O)CCCC(=O)NCCN(CC(N)=O)C(=O)[C@H](Cc2c[nH]c3ccccc23)NC1=O` ([Nphe][Nphe]RW[N(2-Aminoethyl)Gly]-NH2; linker N-5 via Glutaryl) gave an Activity [3] of under 30%.

Compound `N=C(N)NCCC[C@@H]1NC(=O)CN(Cc2ccccc2)C(=O)CN(Cc2ccccc2)C(=O)CCC(=O)NCCN(CC(N)=O)C(=O)[C@H](Cc2c[nH]c3ccccc23)NC1=O` ([Nphe][Nphe]RW[N(2-Aminoethyl)Gly]-NH2; linker N-5 via Suc) has an EC50 (Melanocortin receptor 5) of 2950 nM, an EC50 [1] of 620 nM and a metabolised at 1.5 h [2] of 5%. It also gave an Activity [3] of under 30%, an EC50 (Melanocortin receptor 3) of over 100 nM and an EC50 (Melanocortin receptor 4) of 1960 nM.
